Test results: ChEMBL document CHEMBL3352789, “Chemical and computational methods for the characterization of covalent reactive groups for the prospective design of irreversible inhibitors” (J Med Chem, 2014)

How the values were obtained:
[1] = Reactivity of covalent reactive group using GSH reaction assessed as pseudo-first-order reaction at 60 degC by mass spectrometry
[2] = Reactivity of covalent reactive group using GSH reaction assessed as pseudo-first-order reaction at 37 degC by nuclear magnetic resonance spectroscopy
How it was run: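 Electrophile standard at 2 mM and GSH solution at 20 mM, both in 100 mM phosphate pH 7.4 with 10% D2O, combined in an NMR tube. 1D 1H spectra with presaturation were acquired hourly for about 19 h. Pseudo-first-order k came from the natural log of the electrophile resonance area versus time, converted to t1/2.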

[3] = GSH reactivity assessed as reaction half life through transition state modeling at pH 7.4; type: physicochemical; conditions: glutathione (GSH) reaction mixture
[4] = Reactivity of covalent reactive group using GSH reaction assessed as pseudo-first-order reaction at 37 degC by mass spectrometry
How it was run: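 Automated liquid handler at 37 °C under N2 with degassed solutions. The mix holds 1 mM electrophile, 10 mM GSH and 0.10 mM indoprofen internal standard in 100 mM potassium phosphate pH 7.4:ACN 90:10. Sampling was hourly for 7 h, each sample diluted 10-fold in water. Pseudo-first-order k gives t1/2. Controls had no GSH.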

Compound | K [1] [×10⁻³ /min] | K [2] [×10⁻³ /min] | half-life [3] [h] | K [4] [×10⁻³ /min]
CNC(=O)C(C)Cl (stereo unspecified) | 0.6 | – | – | –
C=CC(=O)NC | – | 0.7 | 17 | –
CC1CCCN1C#N (stereo unspecified) | – | 0.6 | – | –
C=CC(=O)NCc1cccc(OC)c1 | – | – | – | 0.4
CN1CC=CC1=O | – | – | – | 0.4
CNC(=O)C1=CCCC1 | < 0.2 | – | – | –
N#CN1CCCC1 [CYANO-PYRROLIDINE] | – | 5.3 | 2.2 | –
C=C(C)C(=O)Nc1ccccc1 | 0.2 | – | – | –
CNC(=O)C1=CCC1 | 0.6 | – | – | –
CNC(=O)CBr | – | – | < 0.08 | > 140
C=CC(=O)N1CCCCC1 | – | – | – | 0.4
CN1CC=CS1(=O)=O | – | – | – | 0.4
N#Cc1ccccn1 | – | 0.5 | 25 | –
N#CN1CCCCC1 | – | 0.8 | – | –
CC#CC(=O)NC | – | 0.3 | – | –
C=C(C)S(=O)(=O)NC | 0.4 | – | – | < 0.2
C/C=C(\C)S(=O)(=O)NC | < 0.2 | – | – | –
CNC(=O)CCl | – | – | 3.2 | 3.6
CNC(=O)/C=C/CN1CCOCC1 | – | – | 28 | –
CN1CCC=CS1(=O)=O | – | – | – | 0.2
